Data from ChEMBL document CHEMBL4308843, “Identification of ABX-1431, a Selective Inhibitor of Monoacylglycerol Lipase and Clinical Candidate for Treatment of Neurological Disorders” (J Med Chem, 2018).
Calls of active or inactive are those of the source. The calls are words filed in the database; no cut-off is given here.

Assays:
[1] = target: T1, Platelet-activating factor acetylhydrolase (Homo sapiens, UniProt Q13093); assay: Inhibition of PLA2G7 derived from human PC3 cell lysates preincubated for 30 mins followed by JW912 addition after 30 mins by gel-based ABPP assay; format: subcellular, Lysate
T1 sequence (Q13093 whole entry): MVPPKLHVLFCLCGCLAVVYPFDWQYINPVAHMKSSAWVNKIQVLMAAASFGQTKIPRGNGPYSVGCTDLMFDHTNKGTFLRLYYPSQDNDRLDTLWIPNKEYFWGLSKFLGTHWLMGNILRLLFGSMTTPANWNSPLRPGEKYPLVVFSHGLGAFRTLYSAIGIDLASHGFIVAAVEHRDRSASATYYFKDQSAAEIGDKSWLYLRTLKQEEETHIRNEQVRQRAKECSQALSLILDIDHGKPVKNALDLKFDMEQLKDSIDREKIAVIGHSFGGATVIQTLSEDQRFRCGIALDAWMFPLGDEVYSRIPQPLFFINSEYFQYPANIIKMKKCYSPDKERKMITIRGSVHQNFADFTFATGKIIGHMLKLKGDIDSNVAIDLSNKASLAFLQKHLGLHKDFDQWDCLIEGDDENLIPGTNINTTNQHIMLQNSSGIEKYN

[2] = target: T2, Monoacylglycerol lipase ABHD6 (Mus musculus) (UniProt Q8R2Y0); assay: Inhibition of ABHD6 in mouse brain membrane homogenates at 0.001 to 10 uM preincubated for 30 mins followed by FP-Rh addition after 30 mins by gel-based ABPP assay; format: cell membranes
T2 sequence (whole entry): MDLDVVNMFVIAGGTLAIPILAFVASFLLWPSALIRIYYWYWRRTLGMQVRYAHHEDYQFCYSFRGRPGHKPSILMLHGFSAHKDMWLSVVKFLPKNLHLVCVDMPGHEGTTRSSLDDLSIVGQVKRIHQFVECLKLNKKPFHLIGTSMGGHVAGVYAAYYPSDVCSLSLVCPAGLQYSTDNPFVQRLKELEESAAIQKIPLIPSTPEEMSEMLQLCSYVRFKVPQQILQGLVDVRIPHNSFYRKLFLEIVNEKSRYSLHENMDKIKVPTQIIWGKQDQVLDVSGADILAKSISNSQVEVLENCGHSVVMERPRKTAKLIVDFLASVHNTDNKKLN

Canis lupus familiaris = organism: Canis lupus familiaris; assay: Inhibition of ABHD6 in dog brain membrane homogenates at 0.001 to 10 uM preincubated for 30 mins followed by FP-Rh addition after 30 mins by gel-based ABPP assay; format: cell membranes
How it was run: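 Dog brain membrane homogenates (1 mg/mL protein) were preincubated with 0.001-10 µM inhibitor or DMSO for 30 min at 37°C. They were then labelled with 1 µM probe (FP-Rh or HT-01) for 30 min at 25°C. Reactions were quenched in SDS-PAGE loading buffer and scanned in-gel. ABHD6 band intensities were normalised to DMSO.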

[3] = Half life in Sprague-Dawley rat at 1 mg/kg, iv by LC-MS analysis; format: ADME, organism-based; settings: in vivo
How it was run: (§1)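 Rats (n = 3 per route) were dosed at 1 mg/kg iv (70% PEG400 in HPBCD/saline) or 5 mg/kg po (70% PEG400 in 0.5% CMC/saline), fasted overnight to 4 h post-dose. Jugular-catheter blood (~100 µL) was sampled to 24 h into 400 µL acetonitrile to stop esterases. Samples were quantified by HPLC-MS/MS, with noncompartmental analysis.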

[4] = Oral bioavailability in Sprague-Dawley rat at 5 mg/kg by LC-MS analysis; format: ADME, organism-based; settings: in vivo; how it was run: as §1
[5] = Clearance in Beagle dog at 1 mg/kg, iv or 1 mg/kg, po by LC-MS analysis; format: ADME, organism-based, Canis lupus familiaris; settings: in vivo
How it was run: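 Male beagle dogs (n = 3 per route), 10–12 months old, were dosed at 1 mg/kg iv or po in PEG400/ethanol/PBS (7/2/1), fasted overnight to 2 h post-dose. Peripheral venous blood was sampled to 24 h into K2EDTA and plasma frozen at −80 °C. Plasma was quantified by HPLC-MS/MS, with noncompartmental analysis.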

Cytochrome P450 1A2 = target: T3, Cytochrome P450 1A2 (Homo sapiens, UniProt P05177); assay: Inhibition of recombinant human CYP1A2; format: ADME
T3 sequence (P05177 whole entry): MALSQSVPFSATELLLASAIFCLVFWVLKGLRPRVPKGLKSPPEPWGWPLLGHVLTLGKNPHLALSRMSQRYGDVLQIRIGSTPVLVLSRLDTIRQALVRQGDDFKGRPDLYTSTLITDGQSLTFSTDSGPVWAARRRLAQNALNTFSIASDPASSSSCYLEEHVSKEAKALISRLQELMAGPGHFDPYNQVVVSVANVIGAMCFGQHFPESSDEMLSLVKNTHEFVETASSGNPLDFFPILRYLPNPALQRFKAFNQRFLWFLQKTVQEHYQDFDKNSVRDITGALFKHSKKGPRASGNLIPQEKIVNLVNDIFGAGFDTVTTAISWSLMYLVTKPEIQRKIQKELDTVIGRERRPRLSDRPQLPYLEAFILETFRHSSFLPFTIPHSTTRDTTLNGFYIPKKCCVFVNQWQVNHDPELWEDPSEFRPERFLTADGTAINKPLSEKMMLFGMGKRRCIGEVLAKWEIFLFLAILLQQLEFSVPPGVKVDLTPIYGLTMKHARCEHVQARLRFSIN

[6] = Substrate activity at BCRP (unknown origin) at 10 uM; format: ADME; settings: human
Mus musculus [7] = assay: In vivo inhibition of MGLL in po dosed ICR mouse brain measured 4 hrs post dose in presence of FP-Rh probe by gel-based ABPP assay; format: functional
How it was run: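 Male ICR mice, 6–12 weeks old, single oral gavage 0.5–32 mg/kg in PEG400:ethanol:PBS (7/2/1), 5 mL/kg, n = 3. Killed at 4 h; one brain hemisphere for gel-based ABPP with FP-Rh (MGLL band quantified), the other for 2-AG by LC-MS/MS.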

Mus musculus [8] = assay: In vivo inhibition of MGLL in ICR mouse brain at 25 mg/kg, po measured at 4 hrs post dose in presence of FP-Rh probe by gel-based ABPP assay; format: functional, organism-based

## O=C(OC(C(F)(F)F)C(F)(F)F)N1CCN(Cc2ccc(C(F)(F)F)cc2N2CCCC2)CC1 [ELCUBRAGISTAT]
[1]
  IC50: > 10 µM
[2]
  inhibition: Active
Canis lupus familiaris
  inhibition: Active
[3]
  half-life: 3.6 h
[4]
  bioavailability: 64%
[5]
  clearance: 6.3 mL/min/kg
Cytochrome P450 1A2
  IC50: > 50 µM
[6]
  Activity: Not Active
Mus musculus [7]
  ED50: 1.4 mg/kg
  inhibition: Dose-dependent effect
Mus musculus [8]
  inhibition: Active
